# Laboratory results published in ChEMBL document CHEMBL5376013, “Design, synthesis and biological evaluation of novel morpholinopyrimidine-5-carbonitrile derivatives as dual PI3K/mTOR inhibitors” (RSC Med Chem, 2024).
# Experiments:
# Format in all cases: functional
# Details in all cases: read-out: GI
# SW-620 = experiment: Antitumor activity against human SW-620 cells assessed as growth inhibition at 10 uM relative to control
# Method in brief: (§1)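 Drug exposure 48 h at 37 °C, 5% CO2. Adherent cells fixed with cold TCA (10% final), suspension cells with TCA (16% final). Stained with 0.4% SRB in 1% acetic acid, dissolved in 10 mM Tris, A515. Growth relative to time-zero and untreated control.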
# SF-295 = experiment: Antitumor activity against human SF-295 cells assessed as growth inhibition at 10 uM relative to control
# Method in brief: (§2)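 After drug addition, plates were incubated 48 h at 37 °C under 5% CO2. Adherent cells were fixed with cold TCA (10% final, 60 min, 4 °C) and suspension cells with 16% final TCA. Staining used 0.4% SRB in 1% acetic acid, solubilized in 10 mM trizma, read at A515. Percent growth was calculated from time-zero, control and treated absorbances.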
# COLO 205 = experiment: Antitumor activity against human COLO 205 cells assessed as growth inhibition at 10 uM relative to control; method in brief: as §2
# HL-60 = experiment: Antitumor activity against human HL-60 cells assessed as growth inhibition at 10 uM relative to control; method in brief: as §2
# SNB-75 = experiment: Antitumor activity against human SNB-75 cells assessed as growth inhibition at 10 uM relative to control; method in brief: as §1
# NCI-H322M = experiment: Antitumor activity against human NCI-H322M cells assessed as growth inhibition at 10 uM relative to control; method in brief: as §2
# U-251 = experiment: Antitumor activity against human U-251 cells assessed as growth inhibition at 10 uM relative to control; method in brief: as §1
# A498 = experiment: Antitumor activity against human A498 cells assessed as growth inhibition at 10 uM relative to control; method in brief: as §2
# OVCAR-4 = experiment: Antitumor activity against human OVCAR-4 cells assessed as growth inhibition at 10 uM relative to control; method in brief: as §2
# ACHN = experiment: Antitumor activity against human ACHN cells assessed as growth inhibition at 10 uM relative to control; method in brief: as §2
# SK-MEL-5 = experiment: Antitumor activity against human SK-MEL-5 cells assessed as growth inhibition at 10 uM relative to control; method in brief: as §1
# HOP-62 = experiment: Antitumor activity against human HOP-62 cells assessed as growth inhibition at 10 uM relative to control; method in brief: as §2
# MDA-MB-435 = experiment: Antitumor activity against human MDA-MB-435 cells assessed as growth inhibition at 10 uM relative to control; method in brief: as §2
# IGROV-1 = experiment: Antitumor activity against human IGROV-1 cells assessed as growth inhibition at 10 uM relative to control; method in brief: as §2
# UO-31 = experiment: Antitumor activity against human UO-31 cells assessed as growth inhibition at 10 uM relative to control; method in brief: as §1
# OVCAR-3 = experiment: Antitumor activity against human OVCAR-3 cells assessed as growth inhibition at 10 uM relative to control; method in brief: as §2
# MDA-MB-468 = experiment: Antitumor activity against human MDA-MB-468 cells assessed as growth inhibition at 10 uM relative to control; method in brief: as §2
# UACC-257 = experiment: Antitumor activity against human UACC-257 cells assessed as growth inhibition at 10 uM relative to control; method in brief: as §1
# 786-0 = experiment: Antitumor activity against human 786-0 cells assessed as growth inhibition at 10 uM relative to control; method in brief: as §2
# NCI-H522 = experiment: Antitumor activity against human NCI-H522 cells assessed as growth inhibition at 10 uM relative to control; method in brief: as §2
# SF-539 = experiment: Antitumor activity against human SF-539 cells assessed as growth inhibition at 10 uM relative to control; method in brief: as §2
# SK-MEL-2 = experiment: Antitumor activity against human SK-MEL-2 cells assessed as growth inhibition at 10 uM relative to control; method in brief: as §2
# NCI-H226 = experiment: Antitumor activity against human NCI-H226 cells assessed as growth inhibition at 10 uM relative to control; method in brief: as §2
# NCI-H460 = experiment: Antitumor activity against human NCI-H460 cells assessed as growth inhibition at 10 uM relative to control; method in brief: as §2
# KM12 = experiment: Antitumor activity against human KM12 cells assessed as growth inhibition at 10 uM relative to control; method in brief: as §2
# SK-OV-3 = experiment: Antitumor activity against human SK-OV-3 cells assessed as growth inhibition at 10 uM relative to control; method in brief: as §1
# HOP-92 = experiment: Antitumor activity against human HOP-92 cells assessed as growth inhibition at 10 uM relative to control; method in brief: as §2
# HCT-15 = experiment: Antitumor activity against human HCT-15 cells assessed as growth inhibition at 10 uM relative to control; method in brief: as §2
# EKVX = experiment: Antitumor activity against human EKVX cells assessed as growth inhibition at 10 uM relative to control; method in brief: as §2
# BT-549 = experiment: Antitumor activity against human BT-549 cells assessed as growth inhibition at 10 uM relative to control; method in brief: as §2
# SN12C = experiment: Antitumor activity against human SN12C cells assessed as growth inhibition at 10 uM relative to control; method in brief: as §1
# SK-MEL-28 = experiment: Antitumor activity against human SK-MEL-28 cells assessed as growth inhibition at 10 uM relative to control; method in brief: as §1
# HCT-116 = experiment: Antitumor activity against human HCT-116 cells assessed as growth inhibition at 10 uM relative to control; method in brief: as §2
# SF-268 = experiment: Antitumor activity against human SF-268 cells assessed as growth inhibition at 10 uM relative to control; method in brief: as §2
# LOX IMVI = experiment: Antitumor activity against human LOX IMVI cells assessed as growth inhibition at 10 uM relative to control; method in brief: as §2
# MOLT-4 = experiment: Antitumor activity against human MOLT-4 cells assessed as growth inhibition at 10 uM relative to control; method in brief: as §2
# PC-3 = experiment: Antitumor activity against human PC-3 cells assessed as growth inhibition at 10 uM relative to control; method in brief: as §2
# RXF 393 = experiment: Antitumor activity against human RXF 393 cells assessed as growth inhibition at 10 uM relative to control; method in brief: as §2
# MDA-MB-231 = experiment: Antitumor activity against human MDA-MB-231 cells assessed as growth inhibition at 10 uM relative to control; method in brief: as §2
# T47D = experiment: Antitumor activity against human T47D cells assessed as growth inhibition at 10 uM relative to control; method in brief: as §1
# OVCAR-8 = experiment: Antitumor activity against human OVCAR-8 cells assessed as growth inhibition at 10 uM relative to control; method in brief: as §2
# M14 = experiment: Antitumor activity against human M14 cells assessed as growth inhibition at 10 uM relative to control; method in brief: as §2
# UACC-62 = experiment: Antitumor activity against human UACC-62 cells assessed as growth inhibition at 10 uM relative to control; method in brief: as §1
# HT-29 = experiment: Antitumor activity against human HT-29 cells assessed as growth inhibition at 10 uM relative to control; method in brief: as §2
# DU-145 = experiment: Antitumor activity against human DU-145 cells assessed as growth inhibition at 10 uM relative to control; method in brief: as §2
# CAKI-1 = experiment: Antitumor activity against human CAKI-1 cells assessed as growth inhibition at 10 uM relative to control; method in brief: as §2
smiles,measurement,setting,value
N#Cc1c(-c2ccc(Cl)cc2)nc(N/N=C/c2cccc(O)c2)nc1N1CCOCC1,inhibition of growth at 10 µM,SW-620,35.2%
same,inhibition of growth at 10 µM,SF-295,< 1%
same,inhibition of growth at 10 µM,COLO 205,14.8%
same,inhibition of growth at 10 µM,HL-60,33.4%
same,inhibition of growth at 10 µM,SNB-75,53.9%
same,inhibition of growth at 10 µM,NCI-H322M,13.7%
same,inhibition of growth at 10 µM,U-251,14.2%
same,inhibition of growth at 10 µM,A498,24.9%
same,inhibition of growth at 10 µM,OVCAR-4,< 1%
same,inhibition of growth at 10 µM,ACHN,39.1%
same,inhibition of growth at 10 µM,SK-MEL-5,23.5%
same,inhibition of growth at 10 µM,HOP-62,21.2%
same,inhibition of growth at 10 µM,MDA-MB-435,13%
same,inhibition of growth at 10 µM,IGROV-1,35.1%
same,inhibition of growth at 10 µM,UO-31,64.3%
same,inhibition of growth at 10 µM,OVCAR-3,22.3%
same,inhibition of growth at 10 µM,MDA-MB-468,12.6%
same,inhibition of growth at 10 µM,UACC-257,< 1%
same,inhibition of growth at 10 µM,786-0,35.7%
same,inhibition of growth at 10 µM,NCI-H522,25.2%
same,inhibition of growth at 10 µM,SF-539,32.2%
same,inhibition of growth at 10 µM,SK-MEL-2,< 1%
same,inhibition of growth at 10 µM,NCI-H226,36.7%
same,inhibition of growth at 10 µM,NCI-H460,22.1%
same,inhibition of growth at 10 µM,KM12,24%
same,inhibition of growth at 10 µM,SK-OV-3,< 1%
same,inhibition of growth at 10 µM,HOP-92,36.7%
same,inhibition of growth at 10 µM,HCT-15,55.3%
same,inhibition of growth at 10 µM,EKVX,33.4%
same,inhibition of growth at 10 µM,BT-549,26.9%
same,inhibition of growth at 10 µM,SN12C,21.7%
same,inhibition of growth at 10 µM,SK-MEL-28,22.9%
same,inhibition of growth at 10 µM,HCT-116,42.1%
same,inhibition of growth at 10 µM,SF-268,18.1%
same,inhibition of growth at 10 µM,LOX IMVI,38.2%
same,inhibition of growth at 10 µM,MOLT-4,60.2%
same,inhibition of growth at 10 µM,PC-3,36.2%
same,inhibition of growth at 10 µM,RXF 393,< 1%
same,inhibition of growth at 10 µM,MDA-MB-231,< 1%
same,inhibition of growth at 10 µM,T47D,35.4%
same,inhibition of growth at 10 µM,OVCAR-8,34.6%
same,inhibition of growth at 10 µM,M14,33.4%
same,inhibition of growth at 10 µM,UACC-62,< 1%
same,inhibition of growth at 10 µM,HT-29,30.2%
same,inhibition of growth at 10 µM,DU-145,36.6%
same,inhibition of growth at 10 µM,CAKI-1,29.9%
N#Cc1c(-c2ccc(Cl)cc2)nc(N/N=C2/C(=O)Nc3ccccc32)nc1N1CCOCC1,inhibition of growth at 10 µM,SW-620,10.1%
same,inhibition of growth at 10 µM,SF-295,< 1%
same,inhibition of growth at 10 µM,COLO 205,1%
same,inhibition of growth at 10 µM,HL-60,< 1%
same,inhibition of growth at 10 µM,SNB-75,21%
same,inhibition of growth at 10 µM,NCI-H322M,< 1%
same,inhibition of growth at 10 µM,U-251,< 1%
same,inhibition of growth at 10 µM,A498,< 1%
same,inhibition of growth at 10 µM,OVCAR-4,< 1%
same,inhibition of growth at 10 µM,ACHN,< 1%
same,inhibition of growth at 10 µM,SK-MEL-5,< 1%
same,inhibition of growth at 10 µM,HOP-62,< 1%
same,inhibition of growth at 10 µM,MDA-MB-435,< 1%
same,inhibition of growth at 10 µM,IGROV-1,< 1%
same,inhibition of growth at 10 µM,UO-31,< 1%
same,inhibition of growth at 10 µM,OVCAR-3,< 1%
same,inhibition of growth at 10 µM,MDA-MB-468,< 1%
same,inhibition of growth at 10 µM,UACC-257,< 1%
same,inhibition of growth at 10 µM,786-0,< 1%
same,inhibition of growth at 10 µM,NCI-H522,< 1%
same,inhibition of growth at 10 µM,SF-539,< 1%
same,inhibition of growth at 10 µM,SK-MEL-2,< 1%
same,inhibition of growth at 10 µM,NCI-H226,< 1%
same,inhibition of growth at 10 µM,NCI-H460,17.6%
same,inhibition of growth at 10 µM,KM12,< 1%
same,inhibition of growth at 10 µM,SK-OV-3,< 1%
same,inhibition of growth at 10 µM,HOP-92,< 1%
same,inhibition of growth at 10 µM,HCT-15,1%
same,inhibition of growth at 10 µM,EKVX,< 1%
same,inhibition of growth at 10 µM,BT-549,< 1%
same,inhibition of growth at 10 µM,SN12C,< 1%
same,inhibition of growth at 10 µM,SK-MEL-28,< 1%
same,inhibition of growth at 10 µM,HCT-116,10.5%
same,inhibition of growth at 10 µM,SF-268,< 1%
same,inhibition of growth at 10 µM,LOX IMVI,< 1%
same,inhibition of growth at 10 µM,MOLT-4,< 1%
same,inhibition of growth at 10 µM,PC-3,< 1%
same,inhibition of growth at 10 µM,RXF 393,< 1%
same,inhibition of growth at 10 µM,MDA-MB-231,< 1%
same,inhibition of growth at 10 µM,T47D,< 1%
same,inhibition of growth at 10 µM,OVCAR-8,< 1%
same,inhibition of growth at 10 µM,M14,< 1%
same,inhibition of growth at 10 µM,UACC-62,< 1%
same,inhibition of growth at 10 µM,HT-29,< 1%
same,inhibition of growth at 10 µM,DU-145,< 1%
same,inhibition of growth at 10 µM,CAKI-1,< 1%
